Only some compounds are listed: those with a hit (about 1.9% of all), similar ones and a draw of the others.
NPY1 pot ag: potentiators or agonists of human neuropeptide Y receptor Y1; NPY-Y1 expressing cells, potentiator/agonist activation; activation, % at 3.6 µM; actives 0.37% (n = 220,000); in the data active means activation above about 33%, passing the limit was not always enough;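 further: cells stimulated with NPY at EC10 then isoproterenol at EC100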
Target sequence (P25929 whole entry, looked up): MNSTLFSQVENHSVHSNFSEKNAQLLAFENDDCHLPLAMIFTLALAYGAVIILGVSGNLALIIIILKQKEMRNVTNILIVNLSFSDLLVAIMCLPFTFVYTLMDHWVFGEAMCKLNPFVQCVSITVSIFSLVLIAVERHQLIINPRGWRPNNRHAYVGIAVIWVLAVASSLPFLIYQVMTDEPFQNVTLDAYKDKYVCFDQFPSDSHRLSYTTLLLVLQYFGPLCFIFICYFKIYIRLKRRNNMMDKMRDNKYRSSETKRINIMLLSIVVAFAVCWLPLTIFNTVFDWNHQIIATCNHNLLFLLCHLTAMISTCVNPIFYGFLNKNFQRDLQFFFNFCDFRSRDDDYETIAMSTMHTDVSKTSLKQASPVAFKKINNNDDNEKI
NPY2 pot ag: potentiates or activates human NPY-Y2 receptor; activation, % at 3.6 µM; P49146; cells expressing NPY-Y2, potentiator/agonist read-out; actives 0.45% (n = 220,000); in the data active means activation above about 27%;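 further: cells stimulated with NPY near EC25 plus isoproterenol at EC100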
Target sequence (P49146 whole entry, looked up): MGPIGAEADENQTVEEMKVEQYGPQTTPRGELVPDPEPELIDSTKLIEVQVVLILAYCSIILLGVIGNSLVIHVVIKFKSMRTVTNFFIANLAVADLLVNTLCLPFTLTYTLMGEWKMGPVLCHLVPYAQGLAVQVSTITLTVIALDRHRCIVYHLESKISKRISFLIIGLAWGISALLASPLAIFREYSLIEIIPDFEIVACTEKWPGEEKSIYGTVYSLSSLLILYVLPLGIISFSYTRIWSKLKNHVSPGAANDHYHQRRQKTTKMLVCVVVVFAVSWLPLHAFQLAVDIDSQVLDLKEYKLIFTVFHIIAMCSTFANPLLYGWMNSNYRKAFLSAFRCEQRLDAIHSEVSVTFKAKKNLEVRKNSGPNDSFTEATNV
NPY-Y2 antag: blocks the human neuropeptide Y Y2 receptor; inhibition, % at 2.7 µM; P49146; actives 0.99% (n = 140,000); NPY-Y2 expressing cells, antagonist mode
NPY-Y1 antag: antagonists of human neuropeptide Y receptor Y1. P25929. HEK293-CNG Y1 cells, membrane potential fluorescence; NPY at EC95, then isoproterenol. inhibition, % at 3.6 µM. actives 1% (n = 200,000). AID 1040;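 active means inhibition above the campaign mean inhibition of all tested compounds plus 3 SD, cut at about 20% in these data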
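Material: HEK293 Y1/CNG channel cell line; also added: NPY (25 nM), isoproterenol (1 µM), Ro 20-1724 (25 µM); doses: one concentration, 3.6 µM, in 0.4% DMSO; schedule: compound incubation 1 h at room temperature, readout 45 min post-stimulation; technique: membrane potential fluorescence; measure: fluorescence ratio normalized to % inhibition between controls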
NPY-Y1 ant conf: human NPY-Y1 antagonism, confirmation; shares compounds with NPY-Y1 antag; HEK293-CNG NPY-Y1, membrane potential fluorescence, cAMP; NPY challenge against isoproterenol-raised cAMP; inhibition, % at 3.6 µM; actives 21% (n = 1,200); AID 1254; in the data active means inhibition above about 20%
NPY-Y2 antag ct: antagonizes human NPY-Y2, counter-screen to NPY-Y1 antagonists; actives 28% (n = 1,200); HEK293 NPY-Y2 CNG membrane potential fluorescence, antagonism; cells given NPY, then isoproterenol; inhibition, % at 3.6 µM; shares compounds with NPY-Y1 antag
Of the large screens only hits and unclear results are named; the others gave an inactive call (follow-up assays come after a bar, where shown). Unless noted, no stated cut-off is given here; in the data, active means inhibition above about 17%; inactive means the rest.

COc1ccc(OCC(=O)N/N=C/C=C/c2ccccc2)cc1	NPY-Y1 antag 23 | NPY-Y1 ant conf inactive | NPY-Y2 antag ct inactive
Cc1ccc(S(=O)(=O)N(C)CC(=O)OCC(=O)c2c(N)n(C)c(=O)n(C)c2=O)cc1	none
Cc1oc2c(c1C(=O)c1ccc(Cl)cc1)C(=O)C(=O)c1ccccc1-2	NPY-Y1 antag 26 | NPY-Y1 ant conf inactive | NPY-Y2 antag ct inactive
OCCN(/C=N/c1nc(-c2ccc(Br)cc2)cs1)CCO	none
Cc1cc(C)c(OC2(c3ccccc3)OC(=O)c3ccccc32)c(C)c1 (stereo not given)	NPY-Y1 antag 30.5 | NPY-Y1 ant conf inactive | NPY-Y2 antag ct inactive
Cc1ccc(Cl)cc1N1CCN(C(c2ccc(C#N)cc2)c2nnnn2C2CCCC2)CC1 (stereo not given)	NPY-Y1 antag 27.5 | NPY-Y1 ant conf inactive | NPY-Y2 antag ct inactive
Cc1ccc(N=C(NO)c2nonc2N)c(C)c1	none
C=CCn1c(C)cc(C(=O)CSc2nnc(Cc3ccccc3)o2)c1C	NPY-Y1 antag 21 | NPY-Y1 ant conf inactive | NPY-Y2 antag ct inactive
Cc1cc(C)cc(OCc2nnc(SCC(=O)N3CCN(c4ccccc4)CC3)o2)c1	NPY-Y1 antag 20.9 | NPY-Y1 ant conf inactive | NPY-Y2 antag ct inactive
CCOC(=O)c1cc2ccccc2n1CCN(CC)CC	NPY-Y1 antag 25.4 | NPY-Y1 ant conf inactive | NPY-Y2 antag ct inactive
O=C(CSc1nnc(-c2cccs2)o1)c1cccs1	none
COc1cnc(-c2ccccn2)nc1Oc1ccc(Cl)c2ccccc12	NPY-Y1 antag 25 | NPY-Y1 ant conf inactive | NPY-Y2 antag ct 22
COC(=O)CNC(c1ccccc1)c1cc(C)ccc1NS(=O)(=O)c1ccc(C)cc1 (stereo not given)	none
COCCCNC(=O)c1ccc(N2CCCC2)c(NS(=O)(=O)c2ccc(C)cc2)c1	none
Cc1cccc(NC2=NCC(=O)N2Cc2cccs2)c1	none (no result: NPY-Y2 antag)
Cc1ccc(Cn2ncc3c(N4CCN(Cc5ccc(Cl)cc5)CC4)ncnc32)cc1	none
N#Cc1ccc(Cl)cc1NC(=O)COC(=O)[C@H](CCC(N)=O)NC(=O)c1ccc(F)cc1	none
O=C(O)CCCCCN1C(=O)C2CCCCC2C1=O (stereo not given)	none
CC(NC(=O)c1cc(COc2c(F)cccc2F)on1)c1cnn(-c2ccccc2)c1 (stereo not given)	NPY-Y1 antag 22.0 (no result: NPY-Y2 antag) | NPY-Y1 ant conf inactive | NPY-Y2 antag ct inactive
Cc1[nH]n(-c2ccccc2)c(=O)c1/C=N/O	NPY-Y1 antag 57.6 | NPY-Y1 ant conf inactive | NPY-Y2 antag ct inactive
COc1ccc(C)cc1NC(=O)CSc1nnc(COc2ccccc2)n1Cc1ccco1	NPY-Y1 antag 21 | NPY-Y1 ant conf inactive | NPY-Y2 antag ct inactive
COc1cccc(NC(=S)N(CCCN2CCOCC2)C(C)c2cc3ccccc3o2)c1 (stereo not given)	none (no result: NPY-Y2 antag)
Cc1ccc(Cn2c(=N)c(C(=O)NCc3ccco3)cc3c(=O)n4ccccc4nc32)cc1	NPY-Y1 antag 36 | NPY-Y1 ant conf inactive | NPY-Y2 antag ct inactive
C=CCN1C(=O)/C(=C2/Sc3ccc(OC)cc3N2C)SC1=Nc1cccc(O)c1	none (no result: NPY-Y2 antag)
C=CCc1ccccc1OCCSc1nc2ccc([N+](=O)[O-])cc2s1	NPY-Y1 antag 20.9 | NPY-Y1 ant conf inactive | NPY-Y2 antag ct inactive
CCCN(CCC)CCNC(=O)C1CCN(Cc2nc(-c3ccc(Cl)cc3)oc2C)CC1	NPY-Y1 antag 24 | NPY-Y1 ant conf inactive | NPY-Y2 antag ct 28
CC(=O)/C(=N/Nc1ccccc1)Sc1nnc(C(O)c2ccccc2)n1-c1ccccc1 (stereo not given)	none
COc1ccc(C2=NOC(C(=O)NCc3ccc(F)cc3)C2)cc1 (stereo not given)	NPY-Y1 antag 40.8 | NPY-Y1 ant conf inactive | NPY-Y2 antag ct inactive
COC(=O)CNC(c1ccccc1)c1cc(Br)ccc1NC(=O)OCc1ccccc1 (stereo not given)	none
O=C(COc1ccccc1)Nc1ccccc1N1CCCCC1	none
COc1ccccc1N(CC(=O)NC1CCCC1)C(=O)c1oc(C(C)(C)C)cc1C	NPY-Y1 antag 28.4 (no result: NPY-Y2 antag) | NPY-Y1 ant conf 22.2 | NPY-Y2 antag ct inactive
O=C(NCCc1ccc2c(c1)OCCO2)c1ccc(F)cc1	none
Cc1cc(C#N)c(C)c(SCc2[nH]nc3c2C(c2ccccc2)C(C#N)=C(N)O3)n1 (stereo not given)	NPY-Y1 antag 21 | NPY-Y1 ant conf 59 | NPY-Y2 antag ct 39
COC(=O)CSc1nnc(-c2ccc(S(=O)(=O)N3CCC(C)CC3)cc2)o1	none
N#Cc1c(N)oc(-c2ccc3c(c2)OCO3)c1-c1ccc2c(c1)OCO2	none
Cc1ccc2nc(NC(=O)Cc3cccs3)sc2c1	none
Cc1cc2cc(C)c(NCCNC(=O)c3cccs3)nc2cc1C	NPY-Y1 antag 56 (no result: NPY-Y2 antag) | NPY-Y1 ant conf 43 | NPY-Y2 antag ct 65
Clc1ccccc1CSc1cc2c(nn1)-c1ccccc1CC2	NPY-Y1 antag 23 | NPY-Y1 ant conf inactive | NPY-Y2 antag ct inactive
COCCCNC(=O)C1CCN(C(=O)c2cc3sccc3n2Cc2ccc(F)cc2)CC1	none
COc1ccc(OCC(O)CNC(=O)Nc2cccc3ccccc23)cc1 (stereo not given)	none (no result: NPY-Y2 antag, NPY-Y1 antag)
CN1CCCC(CC2Oc3ccccc3Sc3ccccc32)C1 (stereo not given)	none
Cc1ccccc1N1CCN(c2ncnc3c2cnn3Cc2ccc(Cl)cc2)CC1	NPY-Y1 antag 29 | NPY-Y1 ant conf inactive | NPY-Y2 antag ct 17
Cc1nn(CCOc2cccc(Br)c2)c(C)c1[N+](=O)[O-]	none (no result: NPY-Y2 antag)
CCN(c1cccc(C(F)(F)F)c1)S(=O)(=O)c1ccc2c(c1)CCN2C(=O)C1CC1	NPY-Y1 antag 23.7 | NPY-Y1 ant conf inactive | NPY-Y2 antag ct inactive
CNC(=O)c1sc(-c2ccccc2)nc1C	none
COc1ccc(F)cc1C(=O)C1CCCN(Cc2cccn2-c2ccccn2)C1 (stereo not given)	NPY-Y1 antag 35 (no result: NPY-Y2 antag) | NPY-Y1 ant conf 23 | NPY-Y2 antag ct 20
CN1CCC(=NOc2ccc([N+](=O)[O-])cc2)CC1	none (no result: NPY-Y2 antag)
CC(C)(C)C(=O)Nc1cc2nn(-c3ccccc3)nc2cc1Cl	NPY-Y1 antag 20 | NPY-Y1 ant conf inactive | NPY-Y2 antag ct inactive
CC(CC(=O)Nc1ccccc1C(F)(F)F)c1ccccc1 (stereo not given)	none
Cc1cc(S(=O)(=O)N2CCCCCC2)c(Cl)cc1Cl	none
Cc1ccc(-c2cc(C(=O)Nc3cccnc3)c3ccccc3n2)o1	none
COc1ccccc1N1CCN(C(=O)CSc2ncnc3scc(-c4ccccc4)c23)CC1	none
CCOc1cc(/C=C2\CCC/C(=C\c3cc(Cl)c(O)c(OCC)c3)C2=O)cc(Cl)c1O	NPY-Y1 antag 44 | NPY-Y1 ant conf 45 | NPY-Y2 antag ct 44
COc1ccc(CC2(CO)CCN(C(C)Cc3ccc(Cl)cc3)CC2)cc1 (stereo not given)	NPY-Y1 antag 26 (no result: NPY-Y2 antag) | NPY-Y1 ant conf inactive | NPY-Y2 antag ct 21
O=C(Cc1ccc(Cl)cc1)Nc1ccccc1N1CCOCC1	none
CCN(CC)CCOC(=O)/C=C/c1ccccc1OC	NPY-Y1 antag 21 | NPY-Y1 ant conf inactive | NPY-Y2 antag ct inactive
